In ChEMBL document CHEMBL4765248, “Design, synthesis, biological evaluation and molecular docking study of novel thieno[3,2-d]pyrimidine derivatives as potent FAK inhibitors” (Eur J Med Chem, 2020):
pIC50: −log10 of the molar value.

Experiments:
[1] = test system: A549; experiment: Antiproliferative activity against human A549 cells assessed as cell viability at 0.5 uM measured after 24 hrs by MTT assay (reference value: 100%); type: functional; settings: read-out: Activity
[2] = test system: MDA-MB-231; experiment: Inhibition of cell migration in human MDA-MB-231 cells measured after 48 hrs by wound healing assay; type: functional, cell-based; settings: dose 0.15-0.6 µM
How it was run: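 MDA-MB-231 cells (2×10^6/well) were grown to confluence and the monolayer was scratched with a pipette tip. Cells were washed with PBS, kept in serum-free medium and treated with DMSO or compound at 0.15, 0.3 or 0.6 μM for 48 h. Wound closure was photographed by inverted microscope at 24 and 48 h.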

[3] = test system: A549; experiment: Antiproliferative activity against human A549 cells assessed as cell viability at 0.1 uM measured after 72 hrs by MTT assay (reference value: 100%); type: functional; settings: read-out: Activity
[4] = target: MAP kinase-interacting serine/threonine-protein kinase 1 (Homo sapiens) (UniProt Q9BUB5); experiment: Inhibition of GST-tagged full length human MKNK1 expressed in insect expression system at 1 uM by Selectscreen kinase assay
How it was run: (§1)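 Single-point screen at 1 μM final against a panel of 25 kinases using a commercial profiling service; mean of three independent experiments each run in triplicate.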

[5] = test system: HK-2; experiment: Cytotoxicity against human HK2 cells assessed as inhibition of cell proliferation measured after 72 hrs by MTT assay; type: cell-based; settings: HK-2, 72 h
How it was run: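 Cells were seeded at 4000–5000/well and held 24 h at 37 °C in 5% CO2. Compounds were added at the indicated final concentrations and incubated 72 h. MTT was added (5 mg/mL in PBS, stated as final) for 4 h at 37 °C. Formazan was dissolved in DMSO and absorbance read at 490 nm. The 50% growth-inhibitory concentration is the mean of three independent experiments ± SE.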

[6] = Metabolic stability in rat liver microsomes assessed as parent compound remaining at 1 uM measured after 60 mins in absence of NADPH by LC-MS/MS analysis; type: ADME, Microsome; settings: read-out: Stabilty
How it was run: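 Rat liver microsomes (0.5 mg/mL) were incubated at 37 °C with 1 μM compound in pH 7.4 potassium phosphate/MgCl2 buffer for 1 h, with buffer in place of the NADPH regeneration system. After acetonitrile precipitation, percent parent remaining was measured by LC-MS/MS.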

[7] = test system: MDA-MB-231; experiment: Induction of apoptosis in human MDA-MB-231 cells assessed as early apoptotic cells at 0.2 uM incubated for 48 hrs by Annexin V-FITC/PI staining based flow cytometric analysis (reference value: 1.58%); type: functional
[8] = target: Serine/threonine-protein kinase pim-1 (Homo sapiens) (UniProt P11309); experiment: Inhibition of His-tagged full length recombinant human PIM1 expressed in baculovirus expression system at 1 uM by Selectscreen kinase assay; how it was run: as §1
[9] = target: Protein kinase C theta type (Homo sapiens) (UniProt Q04759); experiment: Inhibition of His-tagged full length human PKC theta expressed in baculovirus expression system at 1 uM by Selectscreen kinase assay; how it was run: as §1
[10] = test system: A549; experiment: Antiproliferative activity against human A549 cells assessed as reduction in cell viability at 0.1 to 2.5 uM by MTT assay; type: functional, cell-based; settings: dose 0.1-2.5 µM, time 24-72 hrs, TDE = time-dependent effect
[11] = test system: MDA-MB-231; experiment: Induction of cell cycle arrest in human MDA-MB-231 cells assessed as accumulation of cells at G0/G1 phase at 0.1 uM measured after 48 hrs by PI staining based flow cytometry method (reference value: 43.43%); type: functional
[12] = test system: MDA-MB-231; experiment: Antiproliferative activity against human MDA-MB-231 cells assessed as cell viability at 0.1 uM measured after 72 hrs by MTT assay (reference value: 100%); type: functional; settings: read-out: Activity
[13] = target: RAC-alpha serine/threonine-protein kinase (Homo sapiens) (UniProt P31749); experiment: Inhibition of His-tagged human full length AKT1 expressed in baculovirus expression system at 1 uM by Selectscreen kinase assay; how it was run: as §1
[14] = test system: MDA-MB-231; experiment: Antiproliferative activity against human MDA-MB-231 cells assessed as reduction in cell viability measured after 24 to 72 hrs by MTT assay; type: functional, cell-based; settings: dose 0.1-2.5 µM, time 24-72 hrs
[15] = test system: A549; experiment: Antiproliferative activity against human A549 cells assessed as cell viability at 0.5 uM measured after 72 hrs by MTT assay (reference value: 100%); type: functional; settings: read-out: Activity
[16] = test system: A549; experiment: Antiproliferative activity against human A549 cells assessed as cell viability at 2.5 uM measured after 48 hrs by MTT assay (reference value: 100%); type: functional; settings: read-out: Activity
[17] = test system: MDA-MB-231; experiment: Induction of cell cycle arrest in human MDA-MB-231 cells assessed as accumulation of cells at G0/G1 phase at 0.2 uM measured after 48 hrs by PI staining based flow cytometry method (reference value: 43.43%); type: functional
[18] = target: Cyclin-dependent kinase 2 (Homo sapiens) (UniProt P24941); experiment: Inhibition of human CDK2 at 1 uM by Selectscreen kinase assay; how it was run: as §1
[19] = test system: MDA-MB-231; experiment: Induction of apoptosis in human MDA-MB-231 cells assessed as late apoptotic cells at 0.2 uM incubated for 48 hrs by Annexin V-FITC/PI staining based flow cytometric analysis (reference value: 1.49%); type: functional
[20] = test system: A549; experiment: Antiproliferative activity against human A549 cells assessed as cell viability at 2.5 uM measured after 72 hrs by MTT assay (reference value: 100%); type: functional; settings: read-out: Activity
[21] = test system: MDA-MB-231; experiment: Induction of apoptosis in human MDA-MB-231 cells incubated for 48 hrs by Annexin V-FITC/PI staining based flow cytometric analysis; type: functional, cell-based; settings: dose 0.1-0.4 µM
[22] = test system: MDA-MB-231; experiment: Induction of cell cycle arrest in human MDA-MB-231 cells assessed as accumulation of cells at G2/M phase at 0.2 uM measured after 48 hrs by PI staining based flow cytometry method (reference value: 17.40%); type: functional
[23] = test system: MDA-MB-231; experiment: Induction of apoptosis in human MDA-MB-231 cells assessed as necrotic cells at 0.2 uM incubated for 48 hrs by Annexin V-FITC/PI staining based flow cytometric analysis (reference value: 1.08%); type: functional
[24] = test system: MDA-MB-231; experiment: Antiproliferative activity against human MDA-MB-231 cells assessed as cell viability at 2.5 uM measured after 24 hrs by MTT assay (reference value: 100%); type: functional; settings: read-out: Activity
[25] = test system: MDA-MB-231; experiment: Induction of apoptosis in human MDA-MB-231 cells assessed as early apoptotic cells at 0.1 uM incubated for 48 hrs by Annexin V-FITC/PI staining based flow cytometric analysis (reference value: 1.58%); type: functional
[26] = Metabolic stability in rat liver microsomes assessed as parent compound remaining at 1 uM measured after 60 mins in presence of NADPH by LC-MS/MS analysis; type: ADME, Microsome; settings: read-out: Stabilty
How it was run: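 Rat liver microsomes (0.5 mg/mL) were incubated at 37 °C with 1 μM compound in 100 mM potassium phosphate, pH 7.4, with 10 mM MgCl2. Reaction was started with prewarmed NADPH cofactor and sampled at 0, 5, 10, 20, 30 and 60 min. Protein was precipitated with cold acetonitrile and supernatants analysed by LC-MS/MS to give half-life, 1 h remaining and intrinsic clearance.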

[27] = test system: MDA-MB-231; experiment: Induction of apoptosis in human MDA-MB-231 cells assessed as late apoptotic cells at 0.1 uM incubated for 48 hrs by Annexin V-FITC/PI staining based flow cytometric analysis (reference value: 1.49%); type: functional
[28] = test system: MDA-MB-231; experiment: Antiproliferative activity against human MDA-MB-231 cells assessed as cell viability at 0.1 uM measured after 48 hrs by MTT assay (reference value: 100%); type: functional; settings: read-out: Activity

Chain of Serine/threonine-protein kinase pim-1 (Homo sapiens) (P11309 whole entry, looked up): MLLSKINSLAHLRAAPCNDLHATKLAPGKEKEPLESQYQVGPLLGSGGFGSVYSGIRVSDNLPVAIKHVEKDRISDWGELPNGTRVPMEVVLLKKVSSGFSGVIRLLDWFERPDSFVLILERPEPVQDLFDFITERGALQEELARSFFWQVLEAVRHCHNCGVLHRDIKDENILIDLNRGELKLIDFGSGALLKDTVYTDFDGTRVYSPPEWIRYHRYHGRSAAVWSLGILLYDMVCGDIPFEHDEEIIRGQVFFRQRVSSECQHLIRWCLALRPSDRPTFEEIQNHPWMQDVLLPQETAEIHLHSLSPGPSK
Chain of Protein kinase C theta type (Homo sapiens) (Q04759 whole entry, looked up): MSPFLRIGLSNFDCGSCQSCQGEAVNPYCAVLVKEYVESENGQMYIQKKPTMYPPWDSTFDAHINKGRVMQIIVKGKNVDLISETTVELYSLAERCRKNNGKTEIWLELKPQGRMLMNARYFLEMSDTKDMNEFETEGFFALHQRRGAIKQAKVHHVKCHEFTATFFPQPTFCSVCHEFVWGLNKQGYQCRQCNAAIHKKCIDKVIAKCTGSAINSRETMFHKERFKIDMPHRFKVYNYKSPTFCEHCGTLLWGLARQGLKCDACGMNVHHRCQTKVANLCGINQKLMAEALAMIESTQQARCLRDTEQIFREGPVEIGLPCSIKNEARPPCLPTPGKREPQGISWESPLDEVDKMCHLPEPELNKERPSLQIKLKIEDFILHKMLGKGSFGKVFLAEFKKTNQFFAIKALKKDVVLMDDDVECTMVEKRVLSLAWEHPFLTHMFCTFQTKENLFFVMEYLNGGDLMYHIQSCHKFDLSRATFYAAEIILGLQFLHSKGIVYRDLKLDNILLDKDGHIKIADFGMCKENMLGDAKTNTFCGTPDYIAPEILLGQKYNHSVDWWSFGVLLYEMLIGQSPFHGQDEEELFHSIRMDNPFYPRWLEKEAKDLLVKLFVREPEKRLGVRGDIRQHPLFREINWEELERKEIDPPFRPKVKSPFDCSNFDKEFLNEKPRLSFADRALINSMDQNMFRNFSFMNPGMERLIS
Chain of MAP kinase-interacting serine/threonine-protein kinase 1 (Homo sapiens) (Q9BUB5 whole entry, looked up): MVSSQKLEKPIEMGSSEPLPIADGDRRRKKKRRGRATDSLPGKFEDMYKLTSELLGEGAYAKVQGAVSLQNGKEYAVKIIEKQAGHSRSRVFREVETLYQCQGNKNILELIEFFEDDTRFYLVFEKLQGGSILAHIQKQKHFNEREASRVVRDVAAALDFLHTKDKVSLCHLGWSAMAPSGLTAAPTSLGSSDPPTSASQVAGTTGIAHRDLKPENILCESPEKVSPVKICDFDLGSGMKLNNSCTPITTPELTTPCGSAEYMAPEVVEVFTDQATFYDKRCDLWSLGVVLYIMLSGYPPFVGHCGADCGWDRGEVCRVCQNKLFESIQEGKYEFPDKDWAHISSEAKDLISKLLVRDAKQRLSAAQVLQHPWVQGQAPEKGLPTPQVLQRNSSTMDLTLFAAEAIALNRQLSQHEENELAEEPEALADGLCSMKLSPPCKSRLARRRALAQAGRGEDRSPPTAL
Chain of RAC-alpha serine/threonine-protein kinase (Homo sapiens) (P31749 whole entry): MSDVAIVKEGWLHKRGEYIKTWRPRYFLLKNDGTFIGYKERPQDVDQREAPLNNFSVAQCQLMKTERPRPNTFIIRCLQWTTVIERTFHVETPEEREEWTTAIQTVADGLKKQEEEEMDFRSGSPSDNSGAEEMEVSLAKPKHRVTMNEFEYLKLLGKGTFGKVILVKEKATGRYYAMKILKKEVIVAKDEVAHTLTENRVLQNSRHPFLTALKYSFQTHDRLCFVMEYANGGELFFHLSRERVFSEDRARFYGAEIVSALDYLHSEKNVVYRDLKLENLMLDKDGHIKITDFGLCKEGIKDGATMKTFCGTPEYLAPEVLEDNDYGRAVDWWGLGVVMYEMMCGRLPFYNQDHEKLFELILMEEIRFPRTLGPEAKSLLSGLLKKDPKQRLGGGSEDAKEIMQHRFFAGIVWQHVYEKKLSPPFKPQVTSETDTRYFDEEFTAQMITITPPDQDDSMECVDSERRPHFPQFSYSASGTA

inhibition [4]: 13%
remaining at 1 h, 1 µM [6]: 92.1%
inhibition [8]: 3%
inhibition [9]: 48%
inhibition [13]: 15%
inhibition [18]: 97%
remaining at 1 h, 1 µM [26]: 72.4%
Compound: COc1ccccc1-c1csc2cnc(Nc3ccc(C(=O)NC4CCNCC4)c(F)c3)nc12
viability at 0.5 µM [1]: 79.1%
inhibition [2]: Dose-dependent effect
viability at 0.1 µM [3]: 66.9%
pIC50 [5]: 5.48
Activity [7]: 9.78%
Activity [10]: Tde
Activity [11]: 45.25%
viability at 0.1 µM [12]: 69.7%
Activity [14]: Dose-dependent effect
viability at 0.5 µM [15]: 32.2%
viability at 2.5 µM [16]: 31%
Activity [17]: 51.4%
Activity [19]: 13.55%
viability at 2.5 µM [20]: 18.8%
Activity [21]: Dose-dependent effect
Activity [22]: 9.49%
Activity [23]: 1.72%
viability at 2.5 µM [24]: 52.2%
Activity [25]: 7.21%
Activity [27]: 4.36%
viability at 0.1 µM [28]: 74.1%
